Experimental data taken from ChEMBL document CHEMBL2331490, “Synthesis and in vitro evaluation of new derivatives of 2-substituted-6-fluorobenzo[d]thiazoles as cholinesterase inhibitors” (Bioorg Med Chem, 2013).
pIC50: −log10 of the molar value.

Tests used:
[1] = Lipophilicity, log P of the compound calculated using ChemOffice software
[2] = biological target: Cholinesterase (Equus caballus, UniProt P81908); assay: Inhibition of equine BChE using after 10 mins by Ellman's method
Outline: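 BChE from equine serum, diluted in phosphate buffer (0.1 M, pH 8). Catalytic activity in the final mixture was 0.14 U/mL. Enzyme was preincubated with compound (dioxane stock diluted in water) for 5 min at 25 °C. Then 0.5 mM DTNB and 0.25 mM acetylthiocholine were added, incubated 10 min at 25 °C, and absorbance read at 412 nm. IC50 taken from %inhibition versus concentration, 3 replicates.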

[3] = biological target: Acetylcholinesterase (Electrophorus electricus, UniProt O42275); assay: Inhibition of Electrophorus electricus AChE using acetylthiocholine as substrate after 10 mins by Ellman's method
Chain of Acetylcholinesterase (O42275 whole entry): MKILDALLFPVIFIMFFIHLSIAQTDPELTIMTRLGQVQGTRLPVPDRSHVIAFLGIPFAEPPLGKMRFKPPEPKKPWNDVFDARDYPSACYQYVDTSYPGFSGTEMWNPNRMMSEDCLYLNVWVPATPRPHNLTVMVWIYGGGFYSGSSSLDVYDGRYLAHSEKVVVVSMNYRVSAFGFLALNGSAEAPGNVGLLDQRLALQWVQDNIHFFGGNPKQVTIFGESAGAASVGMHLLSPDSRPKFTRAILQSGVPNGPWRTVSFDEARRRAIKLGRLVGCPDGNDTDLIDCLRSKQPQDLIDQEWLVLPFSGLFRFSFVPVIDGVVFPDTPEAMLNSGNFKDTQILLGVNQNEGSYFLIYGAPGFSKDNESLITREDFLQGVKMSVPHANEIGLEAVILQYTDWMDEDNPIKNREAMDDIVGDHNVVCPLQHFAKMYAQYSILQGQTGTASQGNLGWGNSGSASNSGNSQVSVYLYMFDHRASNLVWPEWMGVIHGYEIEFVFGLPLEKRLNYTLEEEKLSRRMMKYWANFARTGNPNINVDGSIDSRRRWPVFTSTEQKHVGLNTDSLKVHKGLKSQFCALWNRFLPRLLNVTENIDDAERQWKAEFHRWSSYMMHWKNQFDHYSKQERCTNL

[4] = Lipophilicity, log k of the compound by HPLC analysis; assay type: physicochemical
Outline: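 Mobile phase MeOH/water 70:30, 1.0 mL/min, column at 45 °C, samples at 10 °C, photodiode array detection. log k calculated from k.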

[5] = tested on: MCF7; assay: Growth inhibition of human MCF7 cells at 2500 umol/l measured immediately by xCelligence RTCA SP assay; assay type: cell-based; conditions: mcf7, 2500 µM
Outline: (§1)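 MCF7 (p37) grown in DMEM with 10% FCS, penicillin-streptomycin and 0.01 mg/mL insulin. Seeded at 75.000 cells/well on impedance E-plates and monitored hourly as cell index. Treated in log phase with compounds in DMSO, 0.01–2500 µmol/L, in triplicate. CI normalized to the last point before addition. Vehicle control 0.1% DMSO; 10% DMSO as 0% viability. IC50 taken at 24 h.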

[6] = tested on: HepG2; assay: Growth inhibition of human HepG2 cells at >10 umol/l after 24 hrs by MTS assay; assay type: cell-based; conditions: hepg2, 24 h
Outline: (§2)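 HepG2 (p13) grown in MEM with 10% FBS, L-glutamine and non-essential amino acids at 37 °C, 5% CO2. Seeded at 10,000 cells/well and treated next day with compounds in DMSO, 12 concentrations (0.001–5000 or 0.001–2500 µmol/L), in triplicate. Controls were untreated cells, 10% DMSO (0% viability), no cells and vehicle. After 24 h, MTS reagent was added for 3.5 h at 37 °C and A490 was read. IC50 from curve fit.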

[7] = tested on: MCF7; assay: Growth inhibition of human MCF7 cells at 1000 umol/l measured immediately by xCelligence RTCA SP assay; assay type: cell-based; conditions: mcf7, 1000 µM
Outline: as §1

[8] = tested on: MCF7; assay: Growth inhibition of human MCF7 cells at 0.01 to 100 umol/l measured immediately by xCelligence RTCA SP assay; assay type: cell-based
Outline: as §1

[9] = tested on: MCF7; assay: Cytotoxicity against human MCF7 cells after 24 hrs by xCelligence RTCA SP assay; assay type: cell-based; conditions: MCF7, 24 h
Outline: as §1

[10] = tested on: HepG2; assay: Cytotoxicity against human HepG2 cells after 24 hrs by MTS assay; assay type: cell-based; conditions: HepG2, 24 h
Outline: as §2

[11] = tested on: MCF7; assay: Growth inhibition of human MCF7 cells at 2500 umol/l measured after 24 hrs by xCelligence RTCA SP assay; assay type: cell-based; conditions: mcf7, 24 h, 2500 µM
Outline: as §1

[12] = tested on: HepG2; assay: Growth inhibition of human HepG2 cells at <1000 umol/l after 24 hrs by MTS assay; assay type: cell-based; conditions: hepg2, 24 h
Outline: as §2

[13] = tested on: HepG2; assay: Growth inhibition of human HepG2 cells at >1000 umol/l after 24 hrs by MTS assay; assay type: cell-based; conditions: hepg2, 24 h
Outline: as §2

[14] = tested on: MCF7; assay: Growth inhibition of human MCF7 cells at 1000 umol/l measured after 24 hrs by xCelligence RTCA SP assay; assay type: cell-based; conditions: mcf7, 24 h, 1000 µM
Outline: as §1

[15] = tested on: HepG2; assay: Growth inhibition of human HepG2 cells at <100 umol/l after 24 hrs by MTS assay; assay type: cell-based; conditions: hepg2, 24 h
Outline: as §2

[16] = tested on: HepG2; assay: Growth inhibition of human HepG2 cells at >100 umol/l after 24 hrs by MTS assay; assay type: cell-based; conditions: hepg2, 24 h
Outline: as §2

Chain of Cholinesterase (P81908 whole entry): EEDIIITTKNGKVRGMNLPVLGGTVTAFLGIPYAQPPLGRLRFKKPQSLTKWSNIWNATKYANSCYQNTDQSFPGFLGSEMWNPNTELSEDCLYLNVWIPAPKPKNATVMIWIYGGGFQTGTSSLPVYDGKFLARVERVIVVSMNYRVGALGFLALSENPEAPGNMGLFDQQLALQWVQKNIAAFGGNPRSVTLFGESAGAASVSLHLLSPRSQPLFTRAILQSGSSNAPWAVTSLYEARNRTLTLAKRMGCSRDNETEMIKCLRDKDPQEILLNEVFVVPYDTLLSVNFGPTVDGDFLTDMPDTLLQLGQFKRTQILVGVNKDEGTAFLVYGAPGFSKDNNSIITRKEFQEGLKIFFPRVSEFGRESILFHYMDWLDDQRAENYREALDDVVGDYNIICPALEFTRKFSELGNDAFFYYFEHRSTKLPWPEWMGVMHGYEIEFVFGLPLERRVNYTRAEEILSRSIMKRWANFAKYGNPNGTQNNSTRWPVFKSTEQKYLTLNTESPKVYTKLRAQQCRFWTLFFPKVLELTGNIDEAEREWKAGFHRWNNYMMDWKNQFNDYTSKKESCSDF

| SMILES | logP [1] | pIC50 [2] | pIC50 [3] | log K [4] | further results |
| --- | --- | --- | --- | --- | --- |
| CC(C)[C@H](NC(=O)OCC(Cl)(Cl)Cl)C(=O)N[C@H](C)c1nc2ccc(F)cc2s1 | 4.89 | 4.58 | 4.52 | 0.8043 | – |
| CC(C)[C@H](NC(=O)OCC(F)(F)F)C(=O)N[C@H](C)c1nc2ccc(F)cc2s1 | 4.15 | 4.14 | 4.31 | 0.5643 | – |
| CC(C)[C@H](NC(=O)OCC(F)(F)C(F)F)C(=O)N[C@H](C)c1nc2ccc(F)cc2s1 | 4.09 | 4.47 | 4.54 | 0.5237 | – |
| CC(C)[C@H](NC(=O)OCC(F)(F)C(F)(F)C(F)(F)F)C(=O)N[C@H](C)c1nc2ccc(F)cc2s1 | 5.35 | 4.08 | 4.07 | 0.9218 | – |
| CCC[C@H](NC(=O)OC)C(=O)N[C@H](C)c1nc2ccc(F)cc2s1 | 3.19 | 4.69 | 4.31 | 0.4166 | – |
| CCC[C@H](NC(=O)OCC)C(=O)N[C@H](C)c1nc2ccc(F)cc2s1 | 3.52 | 4.85 | 4.46 | 0.4873 | – |
| CCCOC(=O)N[C@@H](CCC)C(=O)N[C@H](C)c1nc2ccc(F)cc2s1 | 4.01 | 4.72 | 4.54 | 0.5873 | – |
| CCC[C@H](NC(=O)OC(C)C)C(=O)N[C@H](C)c1nc2ccc(F)cc2s1 | 3.84 | 4.49 | 4.67 | 0.5752 | growth inhibition (GI) [5]: Toxic; growth inhibition (GI) [6]: Toxic; growth inhibition (GI) [7]: Toxic; growth inhibition (GI) [8]: Non-toxic; pIC50 [9]: 2.92; pIC50 [10]: 3.56 |
| CCCCOC(=O)N[C@@H](CCC)C(=O)N[C@H](C)c1nc2ccc(F)cc2s1 | 4.43 | 4.71 | 4.55 | 0.7231 | – |
| CCC[C@H](NC(=O)OCC(C)C)C(=O)N[C@H](C)c1nc2ccc(F)cc2s1 | 4.41 | 4.58 | 4.69 | 0.7063 | growth inhibition (GI) [5]: Toxic; growth inhibition (GI) [6]: Toxic; growth inhibition (GI) [7]: Toxic; growth inhibition (GI) [8]: Non-toxic; pIC50 [9]: 3.21; pIC50 [10]: 3.56 |
| CCC[C@H](NC(=O)OCCCl)C(=O)N[C@H](C)c1nc2ccc(F)cc2s1 | 3.9 | 4.27 | 4.45 | 0.514 | – |
| CCC[C@H](NC(=O)OCC(Cl)(Cl)Cl)C(=O)N[C@H](C)c1nc2ccc(F)cc2s1 | 4.91 | 4.20 | 4.54 | 0.8297 | – |
| CCC[C@H](NC(=O)OCC(F)(F)F)C(=O)N[C@H](C)c1nc2ccc(F)cc2s1 | 4.16 | 4.23 | 4.53 | 0.5825 | – |
| CCC[C@H](NC(=O)OCC(F)(F)C(F)F)C(=O)N[C@H](C)c1nc2ccc(F)cc2s1 | 4.11 | 4.36 | 4.51 | 0.5415 | – |
| CCC[C@H](NC(=O)OCC(F)(F)C(F)(F)C(F)(F)F)C(=O)N[C@H](C)c1nc2ccc(F)cc2s1 | 5.37 | 4.22 | 4.34 | 0.9463 | – |
| COC(=O)N[C@H](C(=O)N[C@H](C)c1nc2ccc(F)cc2s1)C(C)C | 3.17 | 4.49 | 4.04 | 0.4113 | – |
| CCOC(=O)N[C@H](C(=O)N[C@H](C)c1nc2ccc(F)cc2s1)C(C)C | 3.51 | 4.45 | 3.82 | 0.4834 | growth inhibition (GI) [5]: Toxic; growth inhibition (GI) [7]: Toxic; growth inhibition (GI) [11]: Non-toxic; growth inhibition (GI) [12]: Non-toxic; growth inhibition (GI) [8]: Non-toxic; pIC50 [9]: < 2.36; growth inhibition (GI) [13]: Toxic; growth inhibition (GI) [14]: Non-toxic; pIC50 [10]: < 2.30 |
| CCCOC(=O)N[C@H](C(=O)N[C@H](C)c1nc2ccc(F)cc2s1)C(C)C | 3.99 | 4.15 | 3.96 | 0.5851 | growth inhibition (GI) [5]: Toxic; growth inhibition (GI) [15]: Non-toxic; growth inhibition (GI) [7]: Toxic; growth inhibition (GI) [8]: Non-toxic; pIC50 [9]: 2.36; growth inhibition (GI) [16]: Toxic; growth inhibition (GI) [14]: Non-toxic; pIC50 [10]: 2.76 |
| CCCCOC(=O)N[C@H](C(=O)N[C@H](C)c1nc2ccc(F)cc2s1)C(C)C | 4.41 | 4.20 | 4.17 | 0.7135 | – |
| CC(C)COC(=O)N[C@H](C(=O)N[C@H](C)c1nc2ccc(F)cc2s1)C(C)C | 4.39 | 4.39 | 4.31 | 0.7041 | – |
| CC(C)[C@H](NC(=O)OCCCl)C(=O)N[C@H](C)c1nc2ccc(F)cc2s1 | 3.88 | 4.27 | 4.32 | 0.5014 | – |
| CC(C)[C@H](NC(=O)OCCBr)C(=O)N[C@H](C)c1nc2ccc(F)cc2s1 | 4 | – | 4.33 | 0.5418 | – |
| CC(C)OC(=O)N[C@H](C(=O)N[C@H](C)c1nc2ccc(F)cc2s1)C(C)C [BENTHIAVALICARB-ISOPROPYL] | 3.82 | 4.39 | 4.02 | 0.5725 | – |
| COc1ccc2c3c1O[C@H]1C[C@@H](O)C=C[C@@]31CCN(C)C2 [GALANTAMINE] | 1.41 | – | – | – | – |
| CCN(C)C(=O)Oc1cccc([C@H](C)N(C)C)c1 [RIVASTIGMINE] | 2.36 | – | – | – | – |
